For test [1], the system named is Mycobacterium tuberculosis. Kind of test: Antitubercular activity against multidrug resistant Mycobacterium tuberculosis isolate 9160 assessed as parasite growth inhibition measured after 7 days incubation by microplate alamar blue assay. The test is classed as functional. The conditions noted are these: isolate 9160, 168 h. The gist of the method: (§1)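 Strains grown to late log phase in 7H9 with 0.2% glycerol, 0.05% Tween 80 and 10% ADC. Cells washed, resuspended in PBS, filtered (8 µm) and frozen at -80 °C. Two-fold compound dilutions, 2 × 10⁵ CFU per well, 37 °C for 7 days. Tween 80 and Alamar blue then added for 16-24 h; fluorescence read at ex 530/em 590 nm. MIC = lowest concentration giving ≥90% fluorescence reduction versus mean of bacterium-only controls.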

The test system of test [2] is Mycobacterium tuberculosis. Kind of test: Antitubercular activity against multidrug resistant Mycobacterium tuberculosis isolate 11168 assessed as parasite growth inhibition measured after 7 days incubation by microplate alamar blue assay. The test is classed as functional. As to conditions: isolate 11168, 168 h. The gist of the method: as §1

In brackets after ≈: the same amount, converted by molar mass.

For `CCc1nc2ccc(Br)cn2c1C(=O)NCCOc1ccc(N2CCC(C(F)(F)F)CC2)cc1`, the MIC in test [1] is 0.13 µg/mL (≈ 0.241 µM); in test [2] it was less than 0.016 µg/mL.
Turning to `CCc1nc2ccc(Cl)cn2c1C(=O)NCCOc1ccc(Br)cc1`, the MIC in test [1] was found to be 0.311 µg/mL (≈ 0.736 µM); in test [2] it was 0.063 µg/mL (≈ 0.149 µM).
On to `COc1ccc(OCCNC(=O)c2c(C3CC3)nc3ccc(C)cn23)cc1`, for which the MIC in test [1] is 0.429 µg/mL (≈ 1.17 µM); in test [2], less than 0.016 µg/mL.
For `CCc1nc2ccc(Cl)cn2c1C(=O)NCCOc1ccc(Cl)cc1` the same measures were 1 µg/mL (≈ 2.64 µM) and 0.25 µg/mL (≈ 0.661 µM).
Take `COc1ccc2nc(C)c(C(=O)NCCOc3ccc(N4CCC(C(F)(F)F)CC4)cc3)n2c1`: the MIC in test [1] is 0.111 µg/mL (≈ 0.233 µM); in test [2], less than 0.016 µg/mL.
`CCc1nc2ccc(Br)cn2c1C(=O)NCCOc1ccc(N2CC3CCCCC3C2)cc1` (stereo unspecified): the MIC in test [1] was 0.032 µg/mL (≈ 0.0626 µM); in test [2], less than 0.016 µg/mL.
For the compound `CCc1nc2ccc(Br)cn2c1C(=O)NCCOc1ccc(N2CCCCC2)cc1`, the MIC in test [1] and in test [2] was less than 0.016 µg/mL each time.
In the case of `CCc1nc2ccc(C)cn2c1C(=O)NCCOc1ccc(OC)cc1`, the figures for the MIC in test [1] and in test [2] were 0.394 µg/mL (≈ 1.11 µM) and less than 0.016 µg/mL, respectively.
For `CCc1nc2ccc(Cl)cn2c1C(=O)NCCOc1ccc(N(C)C)cc1` the same measures were 0.225 µg/mL (≈ 0.582 µM) and less than 0.016 µg/mL.
For `CCc1nc2ccc(Cl)cn2c1C(=O)NCCOc1ccc(N2CCN(c3ccc(F)cc3)CC2)cc1` the same measures were 0.016 µg/mL (≈ 0.0306 µM) and less than 0.016 µg/mL.
For `COc1ccc2nc(C)c(C(=O)NCCOc3ccc(N4CC5CCCCC5C4)cc3)n2c1` (stereo unspecified) the same measures were less than 0.016 µg/mL and less than 0.016 µg/mL.
For the compound `CCc1nc2ccc(Br)cn2c1C(=O)NCCOc1ccc(Br)cc1`, the MIC worked out at 0.449 µg/mL (≈ 0.961 µM) in test [1] and 0.125 µg/mL (≈ 0.268 µM) in test [2].
As to `CCc1nc2ccc(C)cn2c1C(=O)NCCOc1ccc(N2CC3CCCCC3C2)cc1` (stereo unspecified), the MIC is 0.024 µg/mL (≈ 0.0537 µM) in test [1] and less than 0.016 µg/mL in test [2].
For `COc1ccc2nc(C)c(C(=O)NCCOc3ccc(Br)cc3)n2c1` the same measures were 0.5 µg/mL (≈ 1.24 µM) and 0.125 µg/mL (≈ 0.309 µM).
For `NNC(=O)c1ccncc1` [ISONIAZID], the MIC in test [1] and in test [2] was more than 40 µg/mL in each case.
As to `O=c1nc(N2CCN(CC3CCCCC3)CC2)sc2c([N+](=O)[O-])cc(C(F)(F)F)cc12` [MACOZINONE], the values for the MIC in test [1] and in test [2] were 0.232 µg/mL (≈ 0.508 µM) and 0.116 µg/mL (≈ 0.254 µM), respectively.
For `CO[C@H]1/C=C/O[C@@]2(C)Oc3c(C)c(O)c4c(O)c(c(/C=N/N5CCN(C)CC5)c(O)c4c3C2=O)NC(=O)/C(C)=C\C=C\[C@H](C)[C@H](O)[C@@H](C)[C@@H](O)[C@@H](C)[C@H](OC(C)=O)[C@@H]1C` [RIFAMPIN] the same measures were 38.6 µg/mL (≈ 47 µM) and 36.9 µg/mL (≈ 44.8 µM).
For `CCc1nc2ccc(Cl)cn2c1C(=O)NCc1ccc(N2CCC(c3ccc(OC(F)(F)F)cc3)CC2)cc1` [TELACEBEC], in that order: 0.057 µg/mL (≈ 0.102 µM) and less than 0.016 µg/mL.

The values above are taken from ChEMBL document CHEMBL4304771, “Design, synthesis and biological activity of N-(2-phenoxy)ethyl imidazo[1,2-a]pyridine-3-carboxamides as new antitubercular agents” (Eur J Med Chem, 2019).
